This note sets out measurements from ChEMBL document CHEMBL1138547, “Synthesis, biological evaluation and 2D-QSAR analysis of benzoxazoles as antimicrobial agents” (2009).

Converted amounts (≈) assume the structure as drawn.

The term MIC denotes the least concentration at which growth counts as inhibited.

What all share (format): functional
Assay [1] concerns Klebsiella pneumoniae. In words: Antimicrobial activity against Klebsiella pneumoniae RSHM 574 after 24 hrs. The essentials: (§1)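 MIC by twofold serial dilution in Mueller-Hinton broth (MHB); MHB also used to dilute the bacterial suspension. Wells held 10^3 cfu/ml bacteria after inoculation. Controls: 80% DMSO, 20% EtOH, methanol, DMSO, PBS, organism alone and medium alone. Triplicate in each run. MIC taken as the lowest concentration completely inhibiting macroscopic growth.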

Assay [2] has as its system Klebsiella pneumoniae. As to the kind of experiment: Antimicrobial activity against multidrug-resistant Klebsiella pneumoniae after 24 hrs. The essentials: (§2)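 Twofold serial broth dilution in Mueller-Hinton broth. MHB was used both to dilute the bacterial suspension and for the twofold compound dilutions, giving 10^3 cfu/ml bacteria per well after inoculation. Solvent, medium and organism-only wells served as controls. Each organism was run in triplicate.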

The subject of assay [3] is Escherichia coli. In words: Antimicrobial activity against Escherichia coli ATCC 25922 after 24 hrs. Put shortly:
as §1

Assay [4] has as its system Escherichia coli. As to the kind of experiment: Antimicrobial activity against multidrug-resistant Escherichia coli after 24 hrs. The essentials: as §2
Assay [5] has as its system Pseudomonas aeruginosa. In words: Antimicrobial activity against Pseudomonas aeruginosa ATCC […] after 24 hrs. The essentials: as §1
For assay [6], the system named is Bacillus subtilis. In words: Antimicrobial activity against Bacillus subtilis ATCC 6633 after 24 hrs. Put shortly: as §1
Assay [7] deals with Bacillus subtilis. In words: Antimicrobial activity against ceftriazone-resistant Bacillus subtilis after 24 hrs. Put shortly:
as §2

For assay [8], the system named is Staphylococcus aureus. In words: Antimicrobial activity against Staphylococcus aureus ATCC 25923 after 24 hrs. Put shortly: as §2
Assay [9] relates to Staphylococcus aureus. In words: Antimicrobial activity against multidrug-resistant Staphylococcus aureus after 24 hrs. The essentials: as §2
In assay [10] the test system is Candida albicans. As to the kind of experiment: Antimicrobial activity against Candida albicans ATCC 10231 after 24 to 48 hrs. Put shortly:
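Twofold serial dilution following CLSI M27-A. Yeast suspension made at 10^4 cfu/ml by diluting a fresh culture at McFarland 0.5 (10^6 cfu/ml). Inoculated into the diluted compound, incubated at 35 °C in a humid chamber, read after 48 h. Triplicate in each run. MIC is the lowest concentration completely inhibiting macroscopic growth.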

Assay [11] has as its system Candida albicans. In words: Antimicrobial activity against multidrug-resistant Candida albicans isolates after 24 to 48 hrs. The essentials: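 Yeast broth microdilution following CLSI M27-A, with Sabouraud dextrose medium noted for antifungal assays. Fresh cultures at McFarland 0.5 (10^6 cfu/ml) were diluted to 10^4 cfu/ml and inoculated into twofold compound dilutions. Trays were incubated at 35 °C in a humid chamber and read at 48 h, in triplicate. MIC was the lowest concentration giving complete macroscopic growth inhibition.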

Setting [12] is: Bacillus subtilis, ATCC 6633, 24 h.

`CCc1ccc(-c2nc3ccc(N)cc3o2)cc1`: the MIC was 50 µg/mL (≈ 210 µM) in [1] (RSHM 574, 24 h); 100 µg/mL (≈ 420 µM) in assay [2]; 50 µg/mL (≈ 210 µM) in assay [3] (ATCC 25922, 24 h); 100 µg/mL (≈ 420 µM) in [4]; 50 µg/mL (≈ 210 µM) in assay [5]; 50 µg/mL (≈ 210 µM) in [6] (setting [12]). The MIC in assay [7] was 100 µg/mL (≈ 420 µM); in assay [8] (ATCC 25923, 24 h), 100 µg/mL (≈ 420 µM); in assay [9] it was 100 µg/mL (≈ 420 µM); in assay [10], 50 µg/mL (≈ 210 µM); in [11], 50 µg/mL (≈ 210 µM). The “log(1/C)” value in assay [6] is listed as 3.678.

For the compound `O=[N+]([O-])c1ccc2nc(-c3ccc(Br)cc3)oc2c1`, the MIC in [1] (RSHM 574, 24 h) was found to be 50 µg/mL (≈ 157 µM); in assay [2], 100 µg/mL (≈ 313 µM); in [3] (ATCC 25922, 24 h), 50 µg/mL (≈ 157 µM); in assay [4], 25 µg/mL (≈ 78.3 µM); in assay [5] it was 50 µg/mL (≈ 157 µM); in assay [6] (setting [12]), 12.5 µg/mL (≈ 39.2 µM). Also, the MIC in [7] came out at 50 µg/mL (≈ 157 µM); in [8] (ATCC 25923, 24 h) it was 100 µg/mL (≈ 313 µM); in assay [9] it was 400 µg/mL (≈ 1250 µM); in [10], 100 µg/mL (≈ 313 µM); in assay [11] it was 50 µg/mL (≈ 157 µM). Further, the “log(1/C)” value in [6] stood at 4.407.

`CCc1ccc(-c2nc3cc(N)ccc3o2)cc1`: the MIC turned out to be 50 µg/mL (≈ 210 µM) in [1] (RSHM 574, 24 h); 100 µg/mL (≈ 420 µM) in [2]; 50 µg/mL (≈ 210 µM) in assay [3] (ATCC 25922, 24 h); 100 µg/mL (≈ 420 µM) in assay [4]; 50 µg/mL (≈ 210 µM) in assay [5]; 12.5 µg/mL (≈ 52.5 µM) in assay [6] (setting [12]). Also, the MIC was found to be 50 µg/mL (≈ 210 µM) in assay [7]; 25 µg/mL (≈ 105 µM) in assay [8] (ATCC 25923, 24 h); 100 µg/mL (≈ 420 µM) in [9]; 50 µg/mL (≈ 210 µM) in [10]; 50 µg/mL (≈ 210 µM) in [11]. For the same compound, the “log(1/C)” value in assay [6] is 4.28.

With `Cc1ccc2nc(-c3ccc(Cl)cc3Cl)oc2c1`, the “log(1/C)” value in assay [6] was determined as 4.046. In assay [6] (setting [12]), this compound showed an MIC of 25 µg/mL (≈ 89.9 µM).

On to `Cc1ccc2oc(-c3ccccc3)nc2c1`, for which, in [6], the “log(1/C)” value worked out at 4.224. For the same compound, the MIC in [6] (setting [12]) was 12.5 µg/mL (≈ 59.7 µM).

Turning to `Nc1ccc2oc(-c3ccccc3)nc2c1`, the MIC in [1] (RSHM 574, 24 h) worked out at 50 µg/mL (≈ 238 µM); in assay [2], 100 µg/mL (≈ 476 µM); in assay [3] (ATCC 25922, 24 h), 50 µg/mL (≈ 238 µM); in assay [4], 50 µg/mL (≈ 238 µM); in assay [5] it was 50 µg/mL (≈ 238 µM); in assay [6] (setting [12]), 12.5 µg/mL (≈ 59.5 µM). Moreover, the MIC came to 50 µg/mL (≈ 238 µM) in assay [7]; 100 µg/mL (≈ 476 µM) in assay [8] (ATCC 25923, 24 h); 100 µg/mL (≈ 476 µM) in [9]; 100 µg/mL (≈ 476 µM) in [10]; 50 µg/mL (≈ 238 µM) in [11]. Besides, the “log(1/C)” value in assay [6] came out at 4.226.

For the compound `Cc1ccc2nc(-c3ccccc3F)oc2c1`, the “log(1/C)” value in [6] is recorded as 3.959. For the same compound, in assay [6] (setting [12]), inhibition of growth (MIC) required 25 µg/mL (≈ 110 µM).

In the case of GENTAMICIN SULFATE, the MIC in assay [1] came to 8 µg/mL; in assay [2], 64 µg/mL; in assay [3] it was 0.5 µg/mL; in [4], 1 µg/mL; in assay [5], 2 µg/mL; in assay [6], 1 µg/mL. The MIC turned out to be 512 µg/mL in assay [7], 0.06 µg/mL in [8] and 1020 µg/mL in [9].

In the case of `Cc1ccc(Cc2nc3cc(N)ccc3o2)cc1`, the MIC in assay [1] (RSHM 574, 24 h) amounted to 50 µg/mL (≈ 210 µM); in [2], 100 µg/mL (≈ 420 µM); in assay [3] (ATCC 25922, 24 h) it was 50 µg/mL (≈ 210 µM); in assay [4] it was 50 µg/mL (≈ 210 µM); in [5] it was 50 µg/mL (≈ 210 µM); in [6] (setting [12]) it was 12.5 µg/mL (≈ 52.5 µM). Also, the MIC in assay [7] stood at 25 µg/mL (≈ 105 µM); in [8] (ATCC 25923, 24 h) it was 100 µg/mL (≈ 420 µM); in assay [9] it was 100 µg/mL (≈ 420 µM); in [10] it was 100 µg/mL (≈ 420 µM); in assay [11], 50 µg/mL (≈ 210 µM). Moreover, the “log(1/C)” value in assay [6] was found to be 4.28.

On to `Cc1ccc2nc(-c3ccc(Cl)cc3)oc2c1`, for which the “log(1/C)” value in assay [6] came out at 4.29. This compound also had an MIC in assay [6] (setting [12]) of 12.5 µg/mL (≈ 51.3 µM).

As for `COc1ccc(-c2nc3ccc(C)cc3o2)c(OC)c1`, the “log(1/C)” value in assay [6] worked out at 4.032.

In the case of `CC(C)(C)c1ccc(-c2nc3ccc([N+](=O)[O-])cc3o2)cc1`, the MIC in assay [1] (RSHM 574, 24 h) was found to be 50 µg/mL (≈ 169 µM); in assay [2], 100 µg/mL (≈ 337 µM); in assay [3] (ATCC 25922, 24 h), 50 µg/mL (≈ 169 µM); in assay [4] it was 100 µg/mL (≈ 337 µM); in assay [5] it was 50 µg/mL (≈ 169 µM); in assay [6] (setting [12]), 50 µg/mL (≈ 169 µM). Moreover, the MIC in [7] stood at 100 µg/mL (≈ 337 µM); in [8] (ATCC 25923, 24 h), 100 µg/mL (≈ 337 µM); in assay [9] it was 100 µg/mL (≈ 337 µM); in assay [10], 50 µg/mL (≈ 169 µM); in assay [11], 100 µg/mL (≈ 337 µM). Further, the “log(1/C)” value in [6] is 3.773.

Take `COc1ccccc1-c1nc2cc(C)ccc2o1`: the “log(1/C)” value in [6] came out at 3.981. The same compound came in with an MIC in [6] (setting [12]) of 25 µg/mL (≈ 104 µM).

With `O=[N+]([O-])c1ccc2nc(Cc3ccc(Br)cc3)oc2c1`, the MIC came out at 50 µg/mL (≈ 150 µM) in [1] (RSHM 574, 24 h); 100 µg/mL (≈ 300 µM) in [2]; 50 µg/mL (≈ 150 µM) in assay [3] (ATCC 25922, 24 h); 100 µg/mL (≈ 300 µM) in [4]; 25 µg/mL (≈ 75 µM) in assay [5]; 25 µg/mL (≈ 75 µM) in assay [6] (setting [12]). For the same compound, the MIC stood at 25 µg/mL (≈ 75 µM) in assay [7]; 100 µg/mL (≈ 300 µM) in assay [8] (ATCC 25923, 24 h); 100 µg/mL (≈ 300 µM) in assay [9]; 50 µg/mL (≈ 150 µM) in [10]; 100 µg/mL (≈ 300 µM) in assay [11]. In [6], the “log(1/C)” value is listed as 4.125.

Take `Nc1ccc2nc(-c3ccc(F)cc3)oc2c1`: the MIC was 50 µg/mL (≈ 219 µM) in assay [1] (RSHM 574, 24 h); 100 µg/mL (≈ 438 µM) in assay [2]; 50 µg/mL (≈ 219 µM) in assay [3] (ATCC 25922, 24 h); 100 µg/mL (≈ 438 µM) in assay [4]; 50 µg/mL (≈ 219 µM) in assay [5]; 50 µg/mL (≈ 219 µM) in assay [6] (setting [12]). In addition, the MIC in [7] worked out at 50 µg/mL (≈ 219 µM); in assay [8] (ATCC 25923, 24 h), 100 µg/mL (≈ 438 µM); in assay [9], 100 µg/mL (≈ 438 µM); in [10] it was 50 µg/mL (≈ 219 µM); in assay [11], 50 µg/mL (≈ 219 µM). Further, the “log(1/C)” value in assay [6] came to 3.659.

For the compound `OC(Cn1cncn1)(Cn1cncn1)c1ccc(F)cc1F` [FLUCONAZOLE], the MIC in assay [10] was found to be 1 µg/mL (≈ 3.27 µM); in assay [11], 64 µg/mL (≈ 209 µM).
